Holding throughout (type): in vivo
Series [1] can be described thus: Two-compartment pharmacokinetic analysis of plasma data. The settings on record: ND4 Swiss Webster, mouse, iv, 0.24 mg/kg, distribution half-life, mice, IV 0.24 mg/kg dye, two-compartment model.
Series [2] is described as follows: Organ dye content 24 hours after IV injection. Particulars: mice. Put shortly: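 ND4 Swiss Webster mice (25–30 g, n=3 per group) were anaesthetised with IP pentobarbital (40 mg/kg). They received 0.24 mg/kg dye (conjugate dosed by dye content) via the tail vein. At 24 h, organs were dissected, minced, homogenised and extracted in DMSO for 4 h, then centrifuged at 9,000 rpm for 15 min. Supernatant fluorescence was read against a DMSO calibration curve (785 nm excitation) and normalised to organ mass.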

The nature of series [3]: Plasma dye concentration after IV injection. The settings on record: mice, 24 hours after IV injection.

This is an account of results in publication PMC4200025 (International Journal of Nanomedicine, 2014).

The structures appear in SMILES notation.

Turning to `CC1(C)C(/C=C/C=C/C=C/C=C2\N(CCCCS(=O)(=O)O)c3ccc4ccccc4c3C2(C)C)=[N+](CCCCS(=O)(=O)[O-])c2ccc3ccccc3c21` [ICG, indocyanine green], the half-life in series [1] is approximately 3.06 min. For the same molecule, in series [2], the “organ dye content, kidneys” value was “at background level” and the “organ dye content, lungs” value was “at background level”. Besides, in series [3], the “overall recovered percentage of injected dose (plasma plus organs)” value was found to be 2.6% and the “recovered percentage of injected dose in plasma” value is on record as 0.8%.
